Compounds with a hit are over-represented: about 4.3% of the library has one in this group of screens.
TAAR1 antagonist = human TAAR1 antagonism | inhibition, % at 3 µM | Q96RJ0 | hit rate 1.5% among 360,000 | AID 624466 | CHO RD-HGA16 TAAR1, Fluo-8 calcium fluorescence, antagonist;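 active = inhibition above a per-plate cutoff, the mean inhibition of test compounds on that plate plus 3 SD, cut at about 49% in these data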;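 also: 0% = DMSO plus EC80 beta-PEA response and 100% = DMSO alone without agonist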
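Assay system: CHO-derived RD-HGA16 cells stably expressing human TAAR1 plus Gα16. Timing: 140 s kinetic read after compound, 140 s after agonist. Technique: kinetic Fluo-8 calcium fluorescence measurement. Measure: % inhibition of agonist calcium response.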
B2AR ag = agonists of human beta-2 adrenergic receptor inducing internalization. P07550. Am2.2-beta2AR cells, FAP receptor internalization, flow cytometry. response, % (no concentration beside the values). hit rate 0.43% among 340,000. AID 504454;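 active = response above a set limit, near 3 SD of response in nonfluorescent compounds, cut at about 42% in these data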
MC4R antag cAMP = blocks human MC4R cAMP signaling | P32245 | MC4R-expressing cells, MTII-stimulated cAMP, LANCE TR-FRET | inhibition, % at 6.5 µM | hit rate 0.48% among 360,000 | AID 540295;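 active = inhibition above its plate's cutoff, the mean of tested wells on that plate plus 3 SD, cut at about 29% in these data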;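 also: 0% = Melanotan II alone and 100% = Melanotan II plus saturating MCL0020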
Target sequence (P32245 whole entry, looked up): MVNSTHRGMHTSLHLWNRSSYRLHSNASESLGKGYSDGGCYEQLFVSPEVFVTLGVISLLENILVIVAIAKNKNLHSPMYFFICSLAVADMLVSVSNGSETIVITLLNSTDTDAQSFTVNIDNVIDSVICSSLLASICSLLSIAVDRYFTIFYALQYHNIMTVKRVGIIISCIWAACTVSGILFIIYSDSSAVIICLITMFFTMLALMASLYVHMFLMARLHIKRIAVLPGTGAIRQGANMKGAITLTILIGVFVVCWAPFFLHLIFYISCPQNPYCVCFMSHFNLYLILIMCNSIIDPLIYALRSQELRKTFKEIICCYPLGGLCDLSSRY
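System: U2OS-MC4R stable cell line; Technique: Eu-cAMP/anti-cAMP TR-FRET, emission 671 nm; Repeats: single well per compound; Also added: Melanotan II; Dosing: one concentration, 6.5 µM nominal; Schedule: 30-min compound, 1-h challenge, 1-h detection, room temperature.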
TAAR1 ag = human TAAR1 agonism; Q96RJ0; CHO RD-HGA16 TAAR1, Fluo-8 calcium fluorescence; vehicle wells 0%, saturating PEA agonist 100%; activation, % at 3 µM; hit rate 0.99% among 360,000; AID 624467;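 active = activation above the mean activation of all test compounds in the run plus 3 SD, cut at about 38% in these data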
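Assay system – CHO-derived RD-HGA16 cells with stable Gα16 and human TAAR1 · Compound dosing – one-point dosing at 3 µM (nominal) · Incubation – 17-24 h seeding, 75 min 37 °C dye, 30 min RT · Measured by – kinetic Fluo-8 calcium fluorescence · Control set – DMSO vehicle as 0%, PEA at EC100 as 100% · Repeats – single well for each compound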
MC4R ag barr = human MC4R agonism via beta-arrestin | AID 540308 | hit rate 0.98% among 360,000 | activation, % at 8.9 µM | U2OS MC4R beta-arrestin complementation, luminescence; percent of melanotan II response, DMSO zero | P32245;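 active = activation above a per-plate cutoff, the mean activation of sample wells on that plate plus 3 SD, cut at about 8% in these data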
m5-HT2A agonist = agonists of mouse serotonin 5-HT2A receptor (HTR2A); CHO-K1 mHTR2A beta-arrestin complementation, luminescence; percent of 30 µM serotonin response; hit rate 0.66% among 360,000; activation, % at 7.6 µM;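 active = activation above a run cutoff, the mean activation of all tested compounds plus 3 SD, cut at about 14% in these data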;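 also: 0% = plate median of compound wells and 100% = 30 µM serotonin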
Starred values were filed as active, the others as inactive; ! = not active in a repeat.

For CC(=O)NC(Cc1ccc(C)cc1)C(=O)NC1CCN(S(=O)(=O)c2ccccc2)CC1 (configuration not stated) the results were TAAR1 antagonist -11, B2AR ag -2, MC4R antag cAMP 5, TAAR1 ag -3, MC4R ag barr -1 and m5-HT2A agonist 1.
COc1ccccc1CCNC(=O)C(=O)NCC1OCCN1S(=O)(=O)c1ccc2c(c1)OCCO2 (configuration not stated) was read as TAAR1 antagonist 0, B2AR ag 1, MC4R antag cAMP 5, TAAR1 ag 39*, MC4R ag barr -3 and m5-HT2A agonist -1.
O=C(CCN1CCN(c2ccccc2)CC1)Nc1cccc(Br)c1 was read as TAAR1 antagonist 24, B2AR ag -7, MC4R antag cAMP 10, TAAR1 ag 6, MC4R ag barr 8.6* and m5-HT2A agonist 2.
For COc1ccc(CCNC(=O)C(=O)NCC2CCCN2S(=O)(=O)c2ccccc2)cc1OC (configuration not stated) the results were TAAR1 antagonist 49*, B2AR ag 5, MC4R antag cAMP -3, TAAR1 ag 17, MC4R ag barr -2 and m5-HT2A agonist -2.
`COc1cc(/C=N/NC(=O)c2ccccc2O)ccc1OCC(=O)Nc1ccccc1` gave TAAR1 antagonist 32, B2AR ag 7, MC4R antag cAMP 0, TAAR1 ag 11, MC4R ag barr 1 and m5-HT2A agonist 2.
O=C(CN1CCC(C(O)(c2ccccc2)c2ccccc2)CC1)Nc1cc(Cl)ccc1Cl was read as TAAR1 antagonist -3, B2AR ag 11, MC4R antag cAMP 32*, TAAR1 ag -1, MC4R ag barr 8 and m5-HT2A agonist 4.
`CCCCn1c(N)c(N(CCOC)C(=O)COC(=O)CSc2cc(C)c3ccccc3n2)c(=O)[nH]c1=O` gave TAAR1 antagonist -28, B2AR ag -1, MC4R antag cAMP 1, TAAR1 ag 1, MC4R ag barr -1 and m5-HT2A agonist -5.
CSCCC(NC(=O)COc1ccccc1)C(=O)N(C)Cc1ccc(SC)cc1 (configuration not stated) was read as TAAR1 antagonist 52*, B2AR ag 4, MC4R antag cAMP 9, TAAR1 ag 19, MC4R ag barr -3 and m5-HT2A agonist -6.
Cc1cc(C)c(-n2c(C)cc(/C=C3/NC(=O)NC3=O)c2C)c(C)c1 was read as TAAR1 antagonist -26 and TAAR1 ag 33.
For COc1cc(CNC[C@H]2O[C@@H](n3ccc(N)nc3=O)[C@H](O)[C@@H]2O)ccc1OCc1ccc(C)cc1 the results were TAAR1 antagonist 1, MC4R antag cAMP 7, TAAR1 ag 1, MC4R ag barr -1 and m5-HT2A agonist -4.
Screening CCN(C(=O)CSc1nnc(NCCOC)s1)c1c(N)n(Cc2ccccc2)c(=O)[nH]c1=O returned TAAR1 antagonist -11, B2AR ag -9, MC4R antag cAMP 1, TAAR1 ag 2, MC4R ag barr -1 and m5-HT2A agonist 10.
For COc1cccc(CNC(=O)[C@H]2CCCN2C(=O)[C@H]2CCCN2C(=O)c2cccc(Cl)c2)c1 the results were TAAR1 antagonist -18 and TAAR1 ag 1.
Cc1ccc(Oc2nc(-c3ccccc3)ncc2S(C)(=O)=O)cc1 was read as TAAR1 antagonist -16, B2AR ag -10, MC4R antag cAMP -4, TAAR1 ag 6, MC4R ag barr 8.4* and m5-HT2A agonist -1.
`CS/C(=N\S(=O)(=O)c1cccs1)Nc1ccc(Br)cc1F` gave TAAR1 antagonist -18, B2AR ag 59*!, MC4R antag cAMP 0, TAAR1 ag 0, MC4R ag barr -1 and m5-HT2A agonist -2.
`Brc1ccccc1/C=N/Nc1ccccn1` gave TAAR1 antagonist -30, B2AR ag -3, MC4R antag cAMP -5, TAAR1 ag 2, MC4R ag barr 9.4* and m5-HT2A agonist 1.
Screening COc1ccc(/C=N/NC(=O)COc2ccc(Cl)cc2Cl)cc1Cn1nc(C)cc1C returned TAAR1 antagonist 5, B2AR ag 33, MC4R antag cAMP -3, TAAR1 ag 0, MC4R ag barr 18* and m5-HT2A agonist 7.
For CC(C)Oc1nc(-c2ccc(Cl)cc2)nc2ccccc12 the results were TAAR1 antagonist -41, B2AR ag -2, MC4R antag cAMP 2, TAAR1 ag 3, MC4R ag barr -1 and m5-HT2A agonist -3.
CCOc1ccc(-n2c(SCC(=O)Nc3ccc(CC)cc3)nc3n[nH]c(C)c3c2=N)cc1 was read as TAAR1 antagonist -13, B2AR ag 0, MC4R antag cAMP 6, TAAR1 ag -2, MC4R ag barr 1 and m5-HT2A agonist -1.
Screening O=C1C=CC(=O)N1c1ccc2c(c1)Cc1cc(F)ccc1-2 returned TAAR1 antagonist 48, B2AR ag 4, MC4R antag cAMP 32*, TAAR1 ag 14, MC4R ag barr 0 and m5-HT2A agonist -1.
Screening COc1cc(NC(=O)COc2cc3oc(=O)cc(C)c3cc2Cl)cc(OC)c1OC returned TAAR1 antagonist -16, B2AR ag 46*, MC4R antag cAMP 15, TAAR1 ag 9, MC4R ag barr 0 and m5-HT2A agonist 2.
Screening NC(=O)C1CCN(C(=O)COCc2cc(-c3ccc4c(c3)OCO4)on2)CC1 returned TAAR1 antagonist -14, B2AR ag -5, MC4R antag cAMP 4, TAAR1 ag 3, MC4R ag barr -2 and m5-HT2A agonist -1.
`c1ccc(CN2CCN(c3ncnc4c3[nH]c3ccccc34)CC2)cc1` gave TAAR1 antagonist 47, B2AR ag 5, MC4R antag cAMP 3, TAAR1 ag 21, MC4R ag barr 0 and m5-HT2A agonist 24*.
`Nc1nnnn1/N=C/c1ccccc1OCc1ccc(Cl)cc1` gave TAAR1 antagonist 1, B2AR ag -1, MC4R antag cAMP -1, TAAR1 ag 0, MC4R ag barr 8.3* and m5-HT2A agonist -1.
Cc1cccc(C)c1NC(=O)C1(C)CSCC(=O)N1CCc1c[nH]c2ccccc12 (configuration not stated) was read as TAAR1 antagonist -2, TAAR1 ag 2 and m5-HT2A agonist -5.
`Cc1cc(=O)cc(C)n1-c1ccccc1N` gave TAAR1 antagonist 5, B2AR ag 45*, MC4R antag cAMP 13, TAAR1 ag 1, MC4R ag barr 3 and m5-HT2A agonist -6.
For CCN(CC)C(=O)c1[nH]cnc1C(=O)NCc1ccccc1 the results were TAAR1 antagonist 10, B2AR ag 2, MC4R antag cAMP -3, TAAR1 ag 9, MC4R ag barr 0 and m5-HT2A agonist 6.
